{"source": "ChEMBL document CHEMBL4196162", "about": "“Target-Directed Self-Assembly of Homodimeric Drugs Against β-Tryptase” (ACS Med Chem Lett, 2018)", "key": {"[1]": {"assay": "Inhibition of recombinant human lung beta-tryptase using N-tert-butoxycarbonyl-Gln-Ala-Arg-AMC as substrate incubated for 3 hrs followed by substrate addition measured every 30 secs for 15 mins in presence of 1 nM of tryptase", "in_short": "(§1)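 Purified tryptase tested at several enzyme concentrations. IC50 from nonlinear regression with no Hill slope constraint.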"}, "Homo sapiens": {"species": "Homo sapiens", "assay": "Reversal inhibition of recombinant human lung beta-tryptase assessed as recovery of enzymatic activity at 10 uM using N-tert-butoxycarbonyl-Gln-Ala-Arg-AMC as substrate measured over 216 hrs"}, "[2]": {"assay": "Inhibition of recombinant human lung beta-tryptase using N-tert-butoxycarbonyl-Gln-Ala-Arg-AMC as substrate incubated for 3 hrs followed by substrate addition measured every 30 secs for 15 mins in presence of 10 pM of tryptase", "in_short": "as §1"}, "[3]": {"assay": "Inhibition of recombinant human lung beta-tryptase using N-tert-butoxycarbonyl-Gln-Ala-Arg-AMC as substrate incubated for 3 hrs followed by substrate addition measured every 30 secs for 15 mins in presence of 100 pM of tryptase", "in_short": "as §1"}, "[4]": {"assay": "Inhibition of beta-tryptase in human HMC1 cells assessed as decrease in A23187-induced degranulation in supernatant incubated for 2 hrs followed by A23187 addition measured after 1 hr", "type": "cell-based", "in_short": "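Cultured HMC1 human mast cells exposed to inhibitor (10 nM to 100 μM) for 2 h, then degranulated with 1 μM A23187 in PBS. After 1 h, supernatant tested for tryptase activity. IC50 and SEM from nonlinear regression with unconstrained Hill slope.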"}, "[5]": {"assay": "Inhibition of beta-tryptase in human HMC1 cells assessed as decrease in A23187-induced degranulation in cell lysates incubated for 2 hrs followed by A23187 addition measured after 1 hr", "type": "cell-based", "in_short": "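HMC1 human mast cell lysates tested for tryptase activity in the presence of inhibitor. IC50 and SEM from nonlinear regression with unconstrained Hill slope.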"}}, "note": "The source made the active and inactive calls. No cut-off for these calls is given here.", "data": [{"smiles": "NCc1cccc(C2CCN(C(=O)c3cccc(NC(=O)C(O)C4(O)CCC4)c3)CC2)c1", "note": "(stereo unspecified)", "values": [{"measurement": "IC50", "setting": "[1]", "value": 8.1, "unit": "µM"}, {"measurement": "inhibition", "setting": "Homo sapiens", "value": "Active"}, {"measurement": "IC50", "setting": "[2]", "value": 0.64, "unit": "µM"}, {"measurement": "IC50", "setting": "[3]", "value": 0.17, "unit": "µM"}, {"measurement": "IC50", "setting": "[4]", "value": 137, "unit": "µM"}, {"measurement": "IC50", "setting": "[5]", "value": 21.8, "unit": "µM"}]}]}
